From PubChem BioAssay
Compounds with a hit are over-represented: about 3.7% of the library has one in this group of screens.
EBI2 antag = EBI2 (human) antagonism; P32249; EBI2 beta-arrestin recruitment, luminescence, 7a,25-OHC stimulated; inhibition, % at 5 µM; actives 0.81% (n = 360,000); in the data active means inhibition above about 38%;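 further: enzyme fragment complementation signal reports receptor beta-arrestin coupling in cells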
Target sequence (P32249 whole entry, looked up, the tested form may be a part): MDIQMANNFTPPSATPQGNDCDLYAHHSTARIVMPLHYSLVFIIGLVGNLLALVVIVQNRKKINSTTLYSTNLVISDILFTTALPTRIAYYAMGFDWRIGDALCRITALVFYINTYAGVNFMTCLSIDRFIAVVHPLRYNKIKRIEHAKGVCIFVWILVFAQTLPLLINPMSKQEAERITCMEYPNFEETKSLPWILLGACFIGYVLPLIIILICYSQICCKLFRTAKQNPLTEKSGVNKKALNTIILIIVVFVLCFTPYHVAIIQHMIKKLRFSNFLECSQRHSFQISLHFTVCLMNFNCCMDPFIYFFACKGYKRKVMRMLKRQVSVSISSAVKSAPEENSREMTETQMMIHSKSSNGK
Myeloid diff MLP = promotes myeloid progenitor differentiation. ER-HoxA9 myeloid progenitors, lysozyme-GFP differentiation, flow cytometry. calls only at 10 µM. actives 1% (n = 360,000). AID 624256;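 active means normalized GFP-positive differentiation at or above the plate's own cutoff, the solvent-only control mean plus 3 SD; inconclusive means no clear call, values can overlap the other calls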;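 further: cells exposed to compound for four days before flow analysis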
Exocytosis inh = blocks lytic granule exocytosis. inhibition, % at 10 µM. actives 0.66% (n = 360,000). TALL-104 LAMP-1 surface exposure, flow cytometry; cells stimulated with thapsigargin and PMA. AID 651702;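 active means inhibition above about 55%, limit read from the data; inconclusive means no clear call, values can overlap the other calls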
MC4R barr agon = activates human MC4R beta-arrestin recruitment. AID 540308. U2OS MC4R beta-arrestin complementation, luminescence; percent of melanotan II response, DMSO zero. activation, % at 8.9 µM. actives 0.98% (n = 360,000). P32245;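 active means activation above a per-plate cutoff, the mean activation of sample wells on that plate plus 3 SD, cut at about 8% in these data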
Target sequence (P32245 whole entry, looked up): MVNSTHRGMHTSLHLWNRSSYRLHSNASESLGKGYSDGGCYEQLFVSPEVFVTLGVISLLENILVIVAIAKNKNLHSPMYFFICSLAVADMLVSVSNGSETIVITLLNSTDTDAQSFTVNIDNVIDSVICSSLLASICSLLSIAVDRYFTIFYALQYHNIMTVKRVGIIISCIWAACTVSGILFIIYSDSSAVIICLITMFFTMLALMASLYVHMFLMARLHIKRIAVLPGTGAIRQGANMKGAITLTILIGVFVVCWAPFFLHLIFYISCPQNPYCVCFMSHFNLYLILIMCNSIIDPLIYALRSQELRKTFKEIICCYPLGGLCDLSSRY
MC4R antag cAMP = antagonists of human melanocortin 4 receptor (MC4R) | P32245 | MC4R-expressing cells, MTII-stimulated cAMP, LANCE TR-FRET | inhibition, % at 6.5 µM | actives 0.48% (n = 360,000) | AID 540295;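 active means inhibition above its plate's cutoff, the mean of tested wells on that plate plus 3 SD, cut at about 29% in these data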
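Test system: U2OS cells stably expressing human melanocortin 4 receptor (MC4R); also added: Melanotan II challenge; compound: 6.5 µM single dose; timing: 30-min compound preincubation, 1-h Melanotan II challenge, 1-h detection, room temperature; signal: Eu-cAMP/anti-cAMP TR-FRET, emission 671 nm; repeats: one well per compound, no replicates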
MC4R barr conf = human MC4R beta-arrestin agonism confirmation | shares compounds with MC4R barr agon | U2OS MC4R beta-arrestin recruitment, luminescence; scaled DMSO 0%, Melanotan II 100% | activation, % at 8.9 µM | actives 31% (n = 2,400) | AID 602192;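 active means mean activation across replicates above the hit cutoff set in the earlier primary screen, cut at about 8% in these data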
MOR-DOR barr ag = activates mu-delta opioid heterodimer, MC4R agonist counter-screen; actives 5.8% (n = 2,400); activation, % at 9.2 µM; shares compounds with MC4R barr agon; U2OS PathHunter beta-arrestin, beta-gal luminescence; percent of deltorphin B response, DMSO zero;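 active means mean activation across replicates exceeds the hit threshold derived in the earlier primary screen, cut at about 18% in these data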
Hits are given with their value; n = inactive; u = inconclusive; x = not tested or not shown; + = active, no number.

SMILES | EBI2 antag | Myeloid diff MLP | Exocytosis inh | MC4R barr agon | MC4R antag cAMP | MC4R barr conf | MOR-DOR barr ag
Cc1cccc(C(=O)OCCN2CCOCC2)c1 | n | n | n | n | n | x | x
Cc1cccn2c(=O)c3cc(C(=O)NCc4ccco4)c(=N)n(CCc4ccccc4)c3nc12 | n | n | n | n | n | x | x
O=C(Nc1ccc(C(F)(F)F)cc1-c1ccccc1)c1ccccc1 | n | n | n | 13 | n | n | n
Cn1c2ccccc2c2cnn(CC(=O)Nc3cccc(F)c3)c(=O)c21 | n | n | n | 9.7 | n | n | n
COc1ccc(OCC(=O)Nc2cccc(NC(=O)COc3ccc(OC)cc3)n2)cc1 | n | n | n | 13 | n | n | 26
CCc1ccc(C(=O)NNC(=O)CN2C(=O)NC(CC)(c3ccccc3)C2=O)cc1 (centres undefined) | n | n | n | n | n | x | x
CCOc1ncccc1C(=O)NCc1ccccc1Cl | n | n | n | n | n | x | x
CCc1cc2cc(C)ccc2nc1SCC(=O)N1CC(=O)Nc2ccccc21 | n | n | n | n | n | x | x
Cc1cccc(N2CCN(C(=S)Nc3ccc4nc(N5CCN(C)CC5)cc(C)c4c3)CC2)c1C | n | u | 63 | 11 | n | 13 | n
Cc1ccc(S(=O)(=O)Nc2ccc(Nc3ccccc3)cc2)cc1 | n | n | n | 9.7 | n | n | n
CCN(CC)C(=O)CSc1nc2c(sc(=S)n2CC)c(=O)n1-c1ccccc1 | n | n | n | n | n | x | x
COc1ccc(C(=O)Nc2cc(-c3ccc(C)cc3)no2)cc1 | n | n | n | 9.8 | n | n | n
Cc1cccc(N2CCN(C(=S)Nc3ccc4nc(N5CCN(C)CC5)cc(C)c4c3)CC2C)c1 (centres undefined) | n | x | n | 14 | n | n | n
O=c1cc(/C=C/c2ccccc2)oc2c1ccc1ccccc12 | n | n | n | 28.6 | n | 16.0 | n
CC(=O)Nc1cc(-c2cccc(F)c2)cn2c(-c3ccc(F)cc3)cnc12 | n | n | n | 39.8 | n | 63.6 | n
COC(=O)c1ccc(OS(=O)(=O)N(C)C)cc1 | n | n | n | n | n | x | x
O=C(COc1ccccc1Cl)N1CCN(c2ccc([N+](=O)[O-])c(N3CCCCC3)c2)CC1 | n | n | n | n | n | x | x
Cc1cc(NC(=O)COC(=O)c2oc3c(ccc4ccccc43)c2C)no1 | n | n | n | 18.1 | n | n | n
COc1ccc(-c2nn(CC(=O)Nc3ccc(Cl)c(Cl)c3)c(=O)c3ccccc23)cc1 | n | n | n | n | n | x | x
COCCn1c(=NC(=O)c2sc3ccccc3c2Cl)sc2cc(S(N)(=O)=O)ccc21 | n | n | n | n | n | x | x
Cc1ccc(NC(=O)c2cc(NC(=O)c3ccco3)ccc2N2CCCCC2)cc1 | n | n | n | 18 | n | n | n
c1ccc(COc2ncnc3c2ncn3CCCNCC(c2ccccc2)c2ccccc2)cc1 | n | n | n | 12.8 | n | 10.6 | 30.2
COc1ccc(OCC(=O)Nc2cccc(-c3nc4ccccc4o3)c2)cc1 | n | n | n | 19 | n | n | n
CC/C(=N\NC(=O)C(N)=O)c1ccccc1O | n | n | n | n | n | x | x
Cc1ccc(OCCn2c(C)c(/C=N/n3cnnc3)c3ccccc32)cc1 | n | n | n | 16 | n | n | n
SMILES | EBI2 antag | Myeloid diff MLP | Exocytosis inh | MC4R barr agon | MC4R antag cAMP | MC4R barr conf | MOR-DOR barr ag
COc1cc2c(cc1NC(=O)c1cccc([N+](=O)[O-])c1)oc1ccccc12 | n | n | n | 22 | n | 31 | 47
CCCCS(=O)(=O)Nc1ccc(N2CCOCC2)c(S(=O)(=O)N2CCOCC2)c1 | n | n | n | n | n | x | x
CN1CCN(CCCNC(=O)Cn2ncc3c4ccccc4n(C)c3c2=O)CC1 | n | n | n | n | n | x | x
Cc1cccc2cc(CNCc3ccccc3)c(Cl)nc12 | n | n | n | n | n | x | x
CCN(CC)CCNC(Cc1ccccc1)c1cccc(OC)c1 (centres undefined) | n | u | n | n | n | x | x
Cc1ccc(NC(=O)Nc2nc3ccccc3s2)cc1NC(=O)Nc1nc2ccccc2s1 | n | n | n | 10 | n | 10 | n
CC(=O)c1ccc(N2CCN(C(=O)[C@H](C)NC(=O)c3ccccc3Cl)CC2)cc1 | n | n | n | n | n | x | x
Cc1cccn2c(=O)c3cc(C(=O)NCC4CCCO4)c(=N)n(CCc4ccccc4)c3nc12 (centres undefined) | n | n | n | n | n | x | x
CCOc1ccc(-n2c(SCC(=O)Nc3ccc(Br)cc3)nc3n[nH]c(C)c3c2=N)cc1 | n | n | n | 17 | n | n | n
Cc1cc(C(=O)NNC(=O)c2ccc(C)c([N+](=O)[O-])c2)c(C)o1 | n | n | n | n | n | x | x
CCOC(=O)c1ccccc1NC(=O)COC(=O)CCC1CCCC1 | n | n | n | n | n | x | x
Oc1ccccc1C=NNc1nc2ccccc2s1 | n | n | n | n | n | x | x
Cc1ccc(C(=O)N/N=C\c2cc3c(cc2Br)OCO3)s1 | n | n | n | 12.1 | n | 10.4 | n
CC(=O)Nc1cccc(-c2cc(NC(C)=O)c3ncc(-c4ccc(F)cc4)n3c2)c1 | n | n | n | 17.3 | n | 10.5 | n
CCOC(=O)C1=C(C)c2ccccc2N(C(=O)OC)C1(C)C(=O)OCC (centres undefined) | n | n | n | n | n | x | x
COc1cc2c(-c3ccc(O)cc3)nc3c(c(C)nn3-c3ccccc3)c2cc1OC | n | n | n | 10 | n | n | n
Cc1ccc2[nH]c(O)c(N=NC(=O)C3CC3c3ccccc3)c2c1Br (centres undefined) | n | n | n | 17.9 | n | n | n
Cc1ccccc1OCCC(=O)Nc1ccc(N2CCOCC2)cc1N1CCOCC1 | n | n | n | n | n | x | x
O=C(CSc1ccccn1)Nc1cccc([N+](=O)[O-])c1 | n | n | n | n | n | x | x
COCCNC(=O)C1(C)Cc2c(-c3ccc(N(C)C)cc3)ccnc2O1 (centres undefined) | n | n | n | n | n | x | x
COC(=O)c1ccc(COC(=O)[C@@H]2CC(O)CN2S(=O)(=O)c2ccccc2[N+](=O)[O-])cc1 (some centres undefined) | n | x | n | n | n | x | x
O=C(CCc1ccccc1)NC(NC(=S)Nc1ccc(Br)cc1)C(Cl)(Cl)Cl (centres undefined) | n | n | n | 13 | n | n | n
Cc1cc(CNC(=O)COc2ccccc2)c2ccccc2n1 | n | n | n | n | n | x | x
C(=Cc1c[nH]c2ccccc12)c1nccc2ccccc12 | n | n | n | n | n | x | x
Cc1cc(C)nc(N2CCC(C(=O)Nc3cccc(C(F)(F)F)c3)CC2)n1 | n | n | n | 14 | n | n | n
